ChEMBL document CHEMBL1142374, “Rational design of 4-amino-5,6-diaryl-furo[2,3-d]pyrimidines as potent glycogen synthase kinase-3 inhibitors” (Bioorg Med Chem Lett, 2008)

Assays:
[1] = target: Glycogen synthase kinase-3 beta (Homo sapiens, UniProt P49841); experiment: Inhibition of human GSK3-beta by fluorescence anisotropy binding assay
Method in brief: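 Competitive fluorescence anisotropy binding against a fluorescently labelled inhibitor. Compound typically 24 pM–25 µM final, DMSO <3%. Equilibrated 60–180 min at ambient temperature; anisotropy read at ex 485/em 535 nm. Assay error ±0.2 log units.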

[2] = Inhibition of GSK3 at 10 uM
[3] = target: Vascular endothelial growth factor receptor 2 (Homo sapiens, UniProt P35968); experiment: Inhibition of VEGFR2
[4] = target: RAC-alpha serine/threonine-protein kinase (Homo sapiens) (UniProt P31749); experiment: Inhibition of PKBa at 10 uM
[5] = target: Cyclin-dependent kinase 2 (Homo sapiens) (UniProt P24941); experiment: Inhibition of CDK2 at 10 uM
[6] = target: Dual specificity mitogen-activated protein kinase kinase 1 (Homo sapiens) (UniProt Q02750); experiment: Inhibition of MEK1 at 10 uM
[7] = target: T1, Serine/threonine-protein kinase Chk1 (Homo sapiens) (UniProt O14757); experiment: Inhibition of CHK1 at 10 uM
T1 sequence (whole entry): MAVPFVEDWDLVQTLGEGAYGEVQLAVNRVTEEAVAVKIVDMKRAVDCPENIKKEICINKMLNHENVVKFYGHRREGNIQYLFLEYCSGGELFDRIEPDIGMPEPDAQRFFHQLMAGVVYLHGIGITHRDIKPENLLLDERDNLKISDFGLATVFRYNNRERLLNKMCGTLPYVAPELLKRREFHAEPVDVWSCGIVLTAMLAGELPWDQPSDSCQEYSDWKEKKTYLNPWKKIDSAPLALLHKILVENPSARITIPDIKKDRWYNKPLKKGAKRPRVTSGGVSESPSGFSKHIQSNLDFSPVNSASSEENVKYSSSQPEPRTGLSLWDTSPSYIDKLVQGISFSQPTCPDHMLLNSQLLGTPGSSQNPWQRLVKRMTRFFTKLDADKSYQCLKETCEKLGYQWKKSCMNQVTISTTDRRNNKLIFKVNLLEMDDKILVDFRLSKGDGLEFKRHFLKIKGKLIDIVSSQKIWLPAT

[8] = Inhibition of AMPK at 10 uM
[9] = target: T2, Serine/threonine-protein kinase Sgk1 (Homo sapiens) (UniProt O00141); experiment: Inhibition of SGK at 10 uM
T2 sequence (whole entry): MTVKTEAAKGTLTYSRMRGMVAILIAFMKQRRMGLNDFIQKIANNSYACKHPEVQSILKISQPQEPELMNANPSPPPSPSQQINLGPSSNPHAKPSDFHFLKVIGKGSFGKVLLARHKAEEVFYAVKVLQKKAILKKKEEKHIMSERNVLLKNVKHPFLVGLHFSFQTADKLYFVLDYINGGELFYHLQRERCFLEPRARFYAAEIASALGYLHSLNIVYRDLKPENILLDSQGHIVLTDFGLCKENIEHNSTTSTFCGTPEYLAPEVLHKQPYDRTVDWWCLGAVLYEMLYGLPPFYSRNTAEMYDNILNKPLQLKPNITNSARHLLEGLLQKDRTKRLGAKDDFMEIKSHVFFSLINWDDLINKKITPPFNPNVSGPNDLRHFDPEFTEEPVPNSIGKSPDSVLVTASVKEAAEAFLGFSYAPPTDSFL

[10] = target: Glycogen synthase kinase-3 beta (Rattus norvegicus, UniProt P18266); experiment: Inhibition of rat GSK3-beta in L6 cells assessed as accumulation of glycogen; type: cell-based
[11] = Inhibition of PKA at 10 uM
[12] = Inhibition of MAPK at 10 uM
[13] = target: Mitogen-activated protein kinase 8 (Homo sapiens) (UniProt P45983); experiment: Inhibition of JNK1 at 10 uM
Mitogen-activated protein kinase 8 (Homo sapiens), sequence (P45983 whole entry): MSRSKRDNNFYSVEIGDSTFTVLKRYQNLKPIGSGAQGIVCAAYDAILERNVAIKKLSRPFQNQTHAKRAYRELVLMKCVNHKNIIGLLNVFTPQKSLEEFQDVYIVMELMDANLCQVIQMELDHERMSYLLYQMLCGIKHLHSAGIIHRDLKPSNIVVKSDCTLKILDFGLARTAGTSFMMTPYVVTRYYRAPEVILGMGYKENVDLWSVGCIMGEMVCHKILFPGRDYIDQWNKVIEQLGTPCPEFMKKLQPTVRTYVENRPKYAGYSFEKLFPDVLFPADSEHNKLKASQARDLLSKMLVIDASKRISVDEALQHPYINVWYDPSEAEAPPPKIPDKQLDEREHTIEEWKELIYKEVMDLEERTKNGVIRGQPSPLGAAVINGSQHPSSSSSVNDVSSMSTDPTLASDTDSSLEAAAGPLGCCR

Glycogen synthase kinase-3 beta (Homo sapiens, UniProt P49841), sequence (P49841 whole entry): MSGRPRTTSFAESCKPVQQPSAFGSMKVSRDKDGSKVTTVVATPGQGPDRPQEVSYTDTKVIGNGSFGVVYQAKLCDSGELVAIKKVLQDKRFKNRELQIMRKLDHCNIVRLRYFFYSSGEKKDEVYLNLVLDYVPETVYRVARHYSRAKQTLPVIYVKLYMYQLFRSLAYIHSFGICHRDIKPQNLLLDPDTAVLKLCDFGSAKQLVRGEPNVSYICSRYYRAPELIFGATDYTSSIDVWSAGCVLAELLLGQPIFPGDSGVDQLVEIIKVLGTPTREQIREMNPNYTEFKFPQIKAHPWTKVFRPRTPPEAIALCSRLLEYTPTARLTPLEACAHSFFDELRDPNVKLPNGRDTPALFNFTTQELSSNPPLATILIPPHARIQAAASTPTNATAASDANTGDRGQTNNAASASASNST
Vascular endothelial growth factor receptor 2, sequence (P35968 whole entry): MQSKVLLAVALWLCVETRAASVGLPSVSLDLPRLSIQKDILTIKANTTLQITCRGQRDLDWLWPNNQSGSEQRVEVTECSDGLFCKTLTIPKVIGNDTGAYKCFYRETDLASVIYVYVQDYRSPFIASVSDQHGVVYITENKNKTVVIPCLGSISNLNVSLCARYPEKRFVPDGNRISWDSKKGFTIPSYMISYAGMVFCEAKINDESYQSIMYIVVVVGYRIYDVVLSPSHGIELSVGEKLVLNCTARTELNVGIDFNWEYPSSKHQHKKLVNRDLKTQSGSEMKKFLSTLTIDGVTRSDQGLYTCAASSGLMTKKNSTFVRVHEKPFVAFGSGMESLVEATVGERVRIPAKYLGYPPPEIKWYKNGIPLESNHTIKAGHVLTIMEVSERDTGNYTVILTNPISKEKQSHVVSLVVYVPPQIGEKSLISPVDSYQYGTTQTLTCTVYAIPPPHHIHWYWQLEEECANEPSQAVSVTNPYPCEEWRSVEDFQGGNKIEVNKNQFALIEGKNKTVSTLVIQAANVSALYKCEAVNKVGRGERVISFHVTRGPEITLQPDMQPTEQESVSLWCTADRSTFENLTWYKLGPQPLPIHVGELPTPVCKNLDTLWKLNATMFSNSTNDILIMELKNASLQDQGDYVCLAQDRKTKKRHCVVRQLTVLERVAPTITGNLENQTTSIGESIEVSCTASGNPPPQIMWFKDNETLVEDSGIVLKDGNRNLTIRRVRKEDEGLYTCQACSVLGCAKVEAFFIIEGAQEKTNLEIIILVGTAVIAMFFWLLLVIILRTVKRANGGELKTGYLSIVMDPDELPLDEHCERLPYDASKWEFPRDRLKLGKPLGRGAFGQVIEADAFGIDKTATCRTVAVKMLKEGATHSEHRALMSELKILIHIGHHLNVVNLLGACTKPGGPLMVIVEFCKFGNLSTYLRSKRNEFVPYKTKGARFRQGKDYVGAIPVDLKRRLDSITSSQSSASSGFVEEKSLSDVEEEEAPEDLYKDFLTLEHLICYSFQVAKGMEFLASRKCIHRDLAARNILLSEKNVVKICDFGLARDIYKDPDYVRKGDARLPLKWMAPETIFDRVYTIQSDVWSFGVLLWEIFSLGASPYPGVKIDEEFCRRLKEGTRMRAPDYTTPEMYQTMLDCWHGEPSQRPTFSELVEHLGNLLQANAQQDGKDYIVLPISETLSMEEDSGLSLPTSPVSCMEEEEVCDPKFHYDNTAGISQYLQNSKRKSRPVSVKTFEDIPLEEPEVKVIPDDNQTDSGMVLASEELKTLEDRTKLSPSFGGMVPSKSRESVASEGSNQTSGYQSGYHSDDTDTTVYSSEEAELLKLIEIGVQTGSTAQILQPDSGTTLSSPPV
Glycogen synthase kinase-3 beta (Rattus norvegicus, UniProt P18266), sequence (P18266 whole entry): as the sequence (P49841 whole entry) above, with V240M, T390P, T392A, A400T, T402A counted along it
Dual specificity mitogen-activated protein kinase kinase 1 (Homo sapiens), sequence (Q02750 whole entry): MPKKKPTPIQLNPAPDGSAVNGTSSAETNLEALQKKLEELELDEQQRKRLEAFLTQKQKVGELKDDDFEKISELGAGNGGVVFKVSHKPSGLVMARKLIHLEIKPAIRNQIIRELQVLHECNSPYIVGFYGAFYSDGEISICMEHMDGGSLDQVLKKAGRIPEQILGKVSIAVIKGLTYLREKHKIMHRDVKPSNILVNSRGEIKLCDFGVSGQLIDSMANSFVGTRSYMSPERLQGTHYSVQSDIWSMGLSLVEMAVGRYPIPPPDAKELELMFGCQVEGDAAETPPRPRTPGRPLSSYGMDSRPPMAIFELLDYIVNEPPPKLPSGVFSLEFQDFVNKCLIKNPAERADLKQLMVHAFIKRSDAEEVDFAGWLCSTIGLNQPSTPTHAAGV
RAC-alpha serine/threonine-protein kinase (Homo sapiens), sequence (P31749 whole entry): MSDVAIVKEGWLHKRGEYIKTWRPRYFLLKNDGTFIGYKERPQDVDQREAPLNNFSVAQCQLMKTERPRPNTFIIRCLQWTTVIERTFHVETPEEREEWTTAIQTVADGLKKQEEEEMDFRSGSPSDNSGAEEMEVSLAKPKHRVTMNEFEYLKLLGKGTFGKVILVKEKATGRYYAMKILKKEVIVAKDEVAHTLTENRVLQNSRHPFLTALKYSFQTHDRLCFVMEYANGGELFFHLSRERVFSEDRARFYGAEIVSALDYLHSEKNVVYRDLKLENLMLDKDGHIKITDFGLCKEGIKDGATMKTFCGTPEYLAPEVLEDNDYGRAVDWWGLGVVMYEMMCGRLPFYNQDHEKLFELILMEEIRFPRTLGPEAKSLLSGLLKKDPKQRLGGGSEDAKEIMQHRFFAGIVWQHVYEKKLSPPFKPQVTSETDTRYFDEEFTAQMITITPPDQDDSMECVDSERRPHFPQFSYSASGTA

Nc1ncnc2oc(-c3cccnc3)c(-c3ccc(NS(=O)(=O)c4cccs4)cc3)c12 showed an IC50 [1] of 0.023 µM.
Compound CS(=O)(=O)Nc1ccc(-c2c(-c3cccnc3)oc3ncnc(N)c23)cc1 has an IC50 [1] of 0.475 µM.
CC(=O)Nc1ccc(-c2c(-c3cccnc3)oc3ncnc(N)c23)cc1 showed an IC50 [1] of 1.63 µM.
In the case of Nc1ncnc2oc(-c3cccnc3)c(-c3ccc(NS(=O)(=O)c4ccccc4)cc3)c12, the inhibition [2] is reported as 100%, the IC50 [3] is reported as 1.12 µM and the IC50 [1] is reported as 0.03 µM. The inhibition [4] was 29%, the inhibition [5] was 27% and the inhibition [6] was -0%. For the same compound, the inhibition [7] was 3%, the inhibition [8] was 44% and the inhibition [9] was 3%. The EC50 [10] was 3.2 µM, the inhibition [11] was -0% and the inhibition [12] was 5%. For the same compound, the inhibition [13] was 7%.
With COc1ccc(-c2oc3ncnc(N)c3c2-c2ccc(NS(=O)(=O)c3ccccc3)cc2)cc1 the IC50 [1] was > 15 µM.
For COc1ccc(-c2oc3ncnc(N)c3c2-c2ccc(OC)cc2)cc1, the IC50 [1] was > 15 µM.
With Nc1ncnc2oc(-c3cccnc3)c(-c3ccc(NC(=O)c4cccc(F)c4)cc3)c12 the IC50 [1] was 1.59 µM.
